From ChEMBL document CHEMBL4351010, “Design, synthesis and biological evaluation of 2-hydrazinyladenosine derivatives as A2A adenosine receptor ligands” (Eur J Med Chem, 2019)

Experiments:
[1] = molecular target: T1, Adenosine receptor A1 (Homo sapiens) (UniProt P30542); assay: Displacement of [3H]DPCPX from human cloned adenosine receptor A1 expressed in CHO-K1 cell membranes at 1 uM incubated for 60 mins by microbeta counting method relative to control
T1 sequence (whole entry): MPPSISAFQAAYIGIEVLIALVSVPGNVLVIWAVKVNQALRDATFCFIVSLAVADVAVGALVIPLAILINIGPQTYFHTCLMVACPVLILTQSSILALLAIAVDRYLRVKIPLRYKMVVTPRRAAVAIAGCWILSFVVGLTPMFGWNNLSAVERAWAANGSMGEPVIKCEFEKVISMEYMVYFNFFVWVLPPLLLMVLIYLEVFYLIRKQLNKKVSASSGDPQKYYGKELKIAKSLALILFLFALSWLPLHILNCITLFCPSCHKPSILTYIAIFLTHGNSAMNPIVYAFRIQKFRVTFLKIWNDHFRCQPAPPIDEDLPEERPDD
In short: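 Human A1 CHO-K1 membranes in Tris-HCl pH 7.4/MgCl2/EDTA buffer with adenosine deaminase. Radioligand [3H]DPCPX at 5 nM. Single compound concentration of 1 μM. Incubation 60 min at 27°C. Filtration then scintillation counting. Result is percent displacement of specific binding.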

Homo sapiens = species on record: Homo sapiens; assay: Selectivity index, ratio of Ki for human cloned adenosine receptor A1 expressed in CHO-K1 cell membrane to Ki for human cloned adenosine receptor A2A expressed in HEK293 cell membrane incubated for 60 mins by microbeta counting method; format: cell-based
In short: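 Ratio Ki(A1)/Ki(A2A). […] Both assays incubated 60 min at 27°C and read by filtration scintillation counting. Ki values from Cheng–Prusoff conversion.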

Adenosine receptor A1 [2] = molecular target: T2, Adenosine receptor A1 (Homo sapiens, UniProt P30542); assay: Displacement of [3H]DPCPX from human cloned adenosine receptor A1 expressed in CHO-K1 cell membranes incubated for 60 mins by microbeta counting method
T2 sequence (P30542 whole entry): T1 sequence (whole entry)
In short: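 Radioligand [3H]DPCPX at 5 nM. Compounds tested as 10-point three-fold dilution series. Incubation 60 min at 27°C. Read-out by GF/B filtration and scintillation counting. Ki obtained from IC50 by Cheng–Prusoff (Kd 2.28 nM). Mean ± SEM of duplicates.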

Adenosine receptor A2a [3] = molecular target: T3, Adenosine receptor A2a (Homo sapiens, UniProt P29274); assay: Displacement of [3H]CGS21680 from human cloned adenosine receptor A2A expressed in HEK-293 cell membrane incubated for 60 mins by microbeta counting method; format: cell membranes
In short: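 Compounds tested as 10-point three-fold dilution series. Incubation 60 min at 27°C. Bound ligand separated by GF/B filtration, scintillation counted. Mean ± SEM of duplicates.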

Adenosine receptor A2a [4] = molecular target: T3, Adenosine receptor A2a; assay: Agonist activity at human adenosine receptor A2A expressed in HEK293 cells assessed as cAMP accumulation incubated for 30 mins by Eu-cAMP tracer-based Envision plate reader analysis; format: functional, cell-based
In short: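 Intact HEK-293 cells stably expressing human A2A receptor, detached with Versene, resuspended at 300 cells/well in HBSS/HEPES/BSA buffer pH 7.4 with rolipram. Compounds given as 11-point three-fold DMSO dilution series.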

Adenosine receptor A2a [5] = molecular target: T3, Adenosine receptor A2a; assay: Displacement of [3H]CGS21680 from human cloned adenosine receptor A2A expressed in HEK-293 cell membrane at 1 uM incubated for 60 mins by microbeta counting method relative to control; format: cell membranes
In short: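 Human A2A HEK-293 membranes in Tris-HCl pH 7.4/MgCl2/EDTA buffer with adenosine deaminase. […] Single compound concentration of 1 μM. Incubation 60 min at 27°C. Filtration then scintillation counting. Result is percent displacement of specific binding.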

Adenosine receptor A1 [6] = molecular target: T2, Adenosine receptor A1; assay: Displacement of [3H]CPX from human adenosine receptor A1 expressed in CHO-K1 cell membranes incubated for 2 hrs by radioligand competitive binding analysis

T3 sequence (P29274 whole entry): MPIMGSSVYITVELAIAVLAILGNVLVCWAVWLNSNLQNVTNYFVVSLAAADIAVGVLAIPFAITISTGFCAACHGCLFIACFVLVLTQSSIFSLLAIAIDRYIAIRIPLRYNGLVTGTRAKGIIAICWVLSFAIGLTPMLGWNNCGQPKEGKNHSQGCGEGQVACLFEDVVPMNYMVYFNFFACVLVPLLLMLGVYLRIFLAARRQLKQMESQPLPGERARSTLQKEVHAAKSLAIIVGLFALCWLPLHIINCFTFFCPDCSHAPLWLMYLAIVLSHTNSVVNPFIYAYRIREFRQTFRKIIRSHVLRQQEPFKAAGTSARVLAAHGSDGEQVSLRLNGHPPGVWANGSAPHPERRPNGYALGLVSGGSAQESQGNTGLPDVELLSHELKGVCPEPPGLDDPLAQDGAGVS

SMILES	inhibition [1] [%]	Ratio Ki (Homo sapiens)	Ki (Adenosine receptor A1 [2]) [nM]	Ki (Adenosine receptor A2a [3]) [nM]	EC50 (Adenosine receptor A2a [4]) [nM]	inhibition (Adenosine receptor A2a [5]) [%]	Ki (Adenosine receptor A1 [6]) [nM]
CC(=O)Nc1ccc(/C=N/Nc2nc(N)c3ncn([C@@H]4O[C@H](CO)[C@@H](O)[C@H]4O)c3n2)cc1	0	> 1000	> 10000				
Nc1nc(N/N=C/c2ccc(N3CCCC3)cc2)nc2c1ncn2[C@@H]1O[C@H](CO)[C@@H](O)[C@H]1O		0.00077	5.1	6620			
Nc1nc(N/N=C/c2ccc(OCc3ccccc3)c(OCc3ccccc3)c2)nc2c1ncn2[C@@H]1O[C@H](CO)[C@@H](O)[C@H]1O	0	> 1000	> 10000				
CCCCc1nc(/C=N/Nc2nc(N)c3ncn([C@@H]4O[C@H](CO)[C@@H](O)[C@H]4O)c3n2)c(Cl)[nH]1		0.67	12	18	1.1		
Nc1nc(N/N=C/c2ccc3ncccc3c2)nc2c1ncn2[C@@H]1O[C@H](CO)[C@@H](O)[C@H]1O		1.5	9.8	6.5	5.52		
Nc1nc(N/N=C/c2ccc(-c3ccccn3)cc2)nc2c1ncn2[C@@H]1O[C@H](CO)[C@@H](O)[C@H]1O		36	7540				
Nc1nc(N/N=C/c2ccc(-c3ccccc3)cc2)nc2c1ncn2[C@@H]1O[C@H](CO)[C@@H](O)[C@H]1O			7860				
Nc1nc(N/N=C/c2ccc(OCc3ccc(F)cc3)cc2)nc2c1ncn2[C@@H]1O[C@H](CO)[C@@H](O)[C@H]1O		12.5	70		4.05		
Nc1nc(N/N=C/c2ccc[nH]2)nc2c1ncn2[C@@H]1O[C@H](CO)[C@@H](O)[C@H]1O		0.96	8	8.3	8.52		
Nc1nc(N/N=C/c2cncs2)nc2c1ncn2[C@@H]1O[C@H](CO)[C@@H](O)[C@H]1O		0.31	22	71			
CCN(CC)c1ccc(/C=N/Nc2nc(N)c3ncn([C@@H]4O[C@H](CO)[C@@H](O)[C@H]4O)c3n2)cc1	0	> 1000	> 10000	6.4	17.9		
CSCC/C=N/Nc1nc(N)c2ncn([C@@H]3O[C@H](CO)[C@@H](O)[C@H]3O)c2n1	0		> 10000	> 10000		8	
CCCCC/C=C/C=C/C=N/Nc1nc(N)c2ncn([C@@H]3O[C@H](CO)[C@@H](O)[C@H]3O)c2n1		0.11	2	17.5	10.2		
Nc1nc(N/N=C/c2ccc(N(c3ccccc3)c3ccccc3)cc2)nc2c1ncn2[C@@H]1O[C@H](CO)[C@@H](O)[C@H]1O	0	> 1000	> 10000				
Nc1nc(N/N=C/c2ccc(C(F)(F)F)cc2C(F)(F)F)nc2c1ncn2[C@@H]1O[C@H](CO)[C@@H](O)[C@H]1O	0	> 1000	> 10000	6280			
CCOc1cc(/C=N/Nc2nc(N)c3ncn([C@@H]4O[C@H](CO)[C@@H](O)[C@H]4O)c3n2)ccc1O		5	6940				
COc1cc(/C=N/Nc2nc(N)c3ncn([C@@H]4O[C@H](CO)[C@@H](O)[C@H]4O)c3n2)cc(OC)c1OC	0	> 1000	> 10000	5490			

SMILES	inhibition [1] [%]	Ratio Ki (Homo sapiens)	Ki (Adenosine receptor A1 [2]) [nM]	Ki (Adenosine receptor A2a [3]) [nM]	EC50 (Adenosine receptor A2a [4]) [nM]	inhibition (Adenosine receptor A2a [5]) [%]	Ki (Adenosine receptor A1 [6]) [nM]
Nc1nc(N/N=C/C2CCCC2)nc2c1ncn2[C@@H]1O[C@H](CO)[C@@H](O)[C@H]1O		1.4	5.6	4.1	4.34		
COc1ccc(/C=N/Nc2nc(N)c3ncn([C@@H]4O[C@H](CO)[C@@H](O)[C@H]4O)c3n2)cn1		0.0018	2.6	1450			
CCCOc1ccc(/C=N/Nc2nc(N)c3ncn([C@@H]4O[C@H](CO)[C@@H](O)[C@H]4O)c3n2)cc1	7	66	> 10000	224			
Nc1nc(N/N=C/c2ccc(-c3ccc(Br)cc3)o2)nc2c1ncn2[C@@H]1O[C@H](CO)[C@@H](O)[C@H]1O		< 0.001	4.5	> 10000		27	
CC(/C=N/Nc1nc(N)c2ncn([C@@H]3O[C@H](CO)[C@@H](O)[C@H]3O)c2n1)Cc1ccc(C(C)C)cc1 (some centres not stated)		1430	9500	6.3	1.38		
Nc1nc(N/N=C/c2cccc(OCc3ccccc3)c2)nc2c1ncn2[C@@H]1O[C@H](CO)[C@@H](O)[C@H]1O		0.075	13				
CNC(=O)c1cnn(-c2nc(N)c3ncn([C@@H]4O[C@H](CO)[C@@H](O)[C@H]4O)c3n2)c1 [REGADENOSON ANHYDROUS]							> 16500
Nc1nc(N/N=C/c2ccc(N3CCOCC3)cc2)nc2c1ncn2[C@@H]1O[C@H](CO)[C@@H](O)[C@H]1O		0.003	2.5				
Nc1nc(N/N=C/c2ccc(Cl)c(C(F)(F)F)c2)nc2c1ncn2[C@@H]1O[C@H](CO)[C@@H](O)[C@H]1O	11	> 1000	> 10000				
N#Cc1ccc(/C=N/Nc2nc(N)c3ncn([C@@H]4O[C@H](CO)[C@@H](O)[C@H]4O)c3n2)cc1		0.5	4.1	8.5	15.3		
Nc1nc(N/N=C/c2ccc(Br)cn2)nc2c1ncn2[C@@H]1O[C@H](CO)[C@@H](O)[C@H]1O		0.02	4.7	239			
Nc1nc(N/N=C/c2cccnc2Cl)nc2c1ncn2[C@@H]1O[C@H](CO)[C@@H](O)[C@H]1O		0.53	4.6	8.7	4.6		
COc1cc(/C=N/Nc2nc(N)c3ncn([C@@H]4O[C@H](CO)[C@@H](O)[C@H]4O)c3n2)ccc1OCc1ccccc1		91	9140				
Nc1nc(N/N=C/c2ccc(-n3ccnc3)cc2)nc2c1ncn2[C@@H]1O[C@H](CO)[C@@H](O)[C@H]1O	0	> 1000	> 10000				
Nc1nc(N/N=C/c2ccc(C(F)(F)F)cc2)nc2c1ncn2[C@@H]1O[C@H](CO)[C@@H](O)[C@H]1O		0.6	37				
N#Cc1ccccc1/C=N/Nc1nc(N)c2ncn([C@@H]3O[C@H](CO)[C@@H](O)[C@H]3O)c2n1			2.9				
